Results reported in ChEMBL document CHEMBL1127799, “Derivatives of a novel cyclopeptolide. 1. Synthesis, antifungal activity, and structure-activity relationships” (1994).
In brackets after ≈: the same amount, converted by molar mass.

How the values were obtained:
Type in all cases: functional
Pichia kudriavzevii [1] = assay: Tested for minimum inhibitory concentration against Candida krusei 132 (C.k) at pH of 4.5.
Method in brief: (§1)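 Broth microdilution in malt extract broth, initial pH 4.5 or 6.5, with 1×10^3 CFU per 0.2 mL well of thawed stored cultures. Compound stocks were made in 5% DMSO/0.2% Tween 80 and diluted to final 0.05–100 μg/mL. Plates were incubated 48 h at 30 °C and read macroscopically. MIC was the lowest concentration with no detectable growth. Vehicle-only wells served as controls.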

[2] = tested on: Meyerozyma guilliermondii; assay: Tested for minimum inhibitory concentration against Candida guilliermondii 80 (C.g) at pH of 6.5.; method in brief: as §1
Candida tropicalis [3] = assay: Tested for minimum inhibitory concentration against Candida tropicalis 43 (C.t) at pH of 4.5.; method in brief: as §1
Candida albicans [4] = assay: Tested for minimum inhibitory concentration against Candida albicans 124 (Candida albicans) at pH of 6.5.; method in brief: as §1
Candida tropicalis [5] = assay: Tested for minimum inhibitory concentration against Candida tropicalis 43 (C.t) at pH of 6.5.; method in brief: as §1
Pichia kudriavzevii [6] = assay: Tested for minimum inhibitory concentration against Candida krusei 132 (C.k) at pH of 6.5.; method in brief: as §1
Candida albicans [7] = assay: Tested for minimum inhibitory concentration against Candida albicans 124 (Candida albicans) at pH of 4.5.; method in brief: as §1
[8] = tested on: Meyerozyma guilliermondii; assay: Tested for minimum inhibitory concentration against Candida guilliermondii 80 (C.g) at pH of 4.5.; method in brief: as §1

Row | Structure (SMILES) | MIC (Pichia kudriavzevii [1]) | MIC [2] | MIC (Candida tropicalis [3]) | MIC (Candida albicans [4]) | MIC (Candida tropicalis [5]) | MIC (Pichia kudriavzevii [6]) | MIC (Candida albicans [7]) | MIC [8]
1 | CC[C@@H](C)[C@H]1C(=O)NCC(=O)N(C)[C@@H](C(C)C)C(=O)N[C@@H](Cc2ccc(OC)cc2)C(=O)O[C@H](C)C(=O)N2CCCC[C@H]2C(=O)N(C)[C@@H](C(C)C)C(=O)N[C@@H](C(C)C)C(=O)N(C)[C@@H](CC(=O)NC[Si](C)(C)C)C(=O)N(C)[C@@H]([C@@H](C)CC)C(=O)N1C | > 100 µg/mL | > 100 µg/mL | > 100 µg/mL | > 100 µg/mL | > 100 µg/mL | > 100 µg/mL | > 100 µg/mL | > 100 µg/mL
2 | CC[C@@H](C)[C@H]1C(=O)NCC(=O)N(C)[C@@H](C(C)C)C(=O)N[C@@H](Cc2ccc(OC)cc2)C(=O)N[C@@H](C)C(=O)N2CCCC[C@H]2C(=O)N(C)[C@@H](C(C)C)C(=O)N[C@@H](C(C)C)C(=O)N(C)[C@@H](CC(=O)O)C(=O)N(C)[C@@H]([C@@H](C)CC)C(=O)N1C | 25 µg/mL (≈ 22.2 µM) | 25 µg/mL (≈ 22.2 µM) | 6.25 µg/mL (≈ 5.55 µM) | 6.25 µg/mL (≈ 5.55 µM) | 25 µg/mL (≈ 22.2 µM) | 50 µg/mL (≈ 44.4 µM) | 3.13 µg/mL (≈ 2.78 µM) | 6.25 µg/mL (≈ 5.55 µM)
3 | CC[C@@H](C)[C@H]1C(=O)NCC(=O)N(C)[C@@H](C(C)C)C(=O)N[C@@H](Cc2ccc(OC)cc2)C(=O)O[C@H](C)C(=O)N2CCCC[C@H]2C(=O)N(C)[C@@H](C(C)C)C(=O)N[C@@H](C(C)C)C(=O)N(C)[C@@H](CC(=O)NCCN(C)C)C(=O)N(C)[C@@H]([C@@H](C)CC)C(=O)N1C | > 100 µg/mL | > 100 µg/mL | > 100 µg/mL | > 100 µg/mL | > 100 µg/mL | > 100 µg/mL | > 100 µg/mL | > 100 µg/mL
4 | CC[C@@H](C)[C@H]1C(=O)NCC(=O)N(C)[C@@H](C(C)C)C(=O)N[C@@H](Cc2ccc(OC)cc2)C(=O)O[C@H](C)C(=O)N2CCCC[C@H]2C(=O)N(C)[C@@H](C(C)C)C(=O)N[C@@H](C(C)C)C(=O)N(C)[C@@H](CCCl)C(=O)N(C)[C@@H]([C@@H](C)CC)C(=O)N1C | > 100 µg/mL | > 100 µg/mL | > 100 µg/mL | > 100 µg/mL | > 100 µg/mL | > 100 µg/mL | > 100 µg/mL | > 100 µg/mL
5 | CC[C@@H](C)[C@H]1C(=O)NCC(=O)N(C)[C@@H](C(C)C)C(=O)N[C@@H](Cc2ccc(OC)cc2)C(=O)O[C@H](C)C(=O)N2CCCC[C@H]2C(=O)N(C)[C@@H](C(C)C)C(=O)N[C@@H](C(C)C)C(=O)N(C)[C@@H](CCOC(=O)c2ccccc2C(=O)O)C(=O)N(C)[C@@H]([C@@H](C)CC)C(=O)N1C | > 100 µg/mL | > 100 µg/mL | > 100 µg/mL | > 100 µg/mL | > 100 µg/mL | > 100 µg/mL | > 100 µg/mL | > 100 µg/mL
6 | CC[C@@H](C)[C@H]1C(=O)NCC(=O)N(C)[C@@H](C(C)C)C(=O)N[C@@H](Cc2ccc(OC)cc2)C(=O)O[C@H](C)C(=O)N2CCCC[C@H]2C(=O)N(C)[C@@H](C(C)C)C(=O)N[C@@H](C(C)C)C(=O)N(C)[C@@H](CCOC(C)=O)C(=O)N(C)[C@@H]([C@@H](C)CC)C(=O)N1C | > 100 µg/mL | > 100 µg/mL | 100 µg/mL (≈ 86.6 µM) | 50 µg/mL (≈ 43.3 µM) | > 100 µg/mL | > 100 µg/mL | 12.5 µg/mL (≈ 10.8 µM) | > 100 µg/mL
7 | CC[C@@H](C)[C@H]1C(=O)NCC(=O)N(C)[C@@H](C(C)C)C(=O)N[C@@H](Cc2ccc(OCc3ccc(Br)cc3)cc2)C(=O)O[C@H](C)C(=O)N2CCCC[C@H]2C(=O)N(C)[C@@H](C(C)C)C(=O)N[C@@H](C(C)C)C(=O)N(C)[C@@H](CC(=O)O)C(=O)N(C)[C@@H]([C@@H](C)CC)C(=O)N1C | > 100 µg/mL | > 100 µg/mL | > 100 µg/mL | > 100 µg/mL | > 100 µg/mL | > 100 µg/mL | > 100 µg/mL | > 100 µg/mL
8 | CC[C@@H](C)[C@H]1C(=O)NCC(=O)N(C)[C@@H](C(C)C)C(=O)N[C@@H](Cc2ccc(OC)cc2)C(=O)O[C@@H](C)C(=O)N2CCCC[C@H]2C(=O)N(C)[C@@H](C(C)C)C(=O)N[C@@H](C(C)C)C(=O)N(C)[C@@H](CC(=O)O)C(=O)N(C)[C@@H]([C@@H](C)CC)C(=O)N1C | 25 µg/mL (≈ 22.2 µM) | 100 µg/mL (≈ 88.8 µM) | 6.25 µg/mL (≈ 5.55 µM) | 12.5 µg/mL (≈ 11.1 µM) | 25 µg/mL (≈ 22.2 µM) | 50 µg/mL (≈ 44.4 µM) | 3.13 µg/mL (≈ 2.78 µM) | 12.5 µg/mL (≈ 11.1 µM)
9 | CC[C@@H](C)[C@H]1C(=O)NCC(=O)N(C)[C@@H](C(C)C)C(=O)N[C@@H](Cc2ccc(OCC(=O)O)cc2)C(=O)O[C@H](C)C(=O)N2CCCC[C@H]2C(=O)N(C)[C@@H](C(C)C)C(=O)N[C@@H](C(C)C)C(=O)N(C)[C@@H](CC(=O)O)C(=O)N(C)[C@@H]([C@@H](C)CC)C(=O)N1C | > 100 µg/mL | > 100 µg/mL | 25 µg/mL (≈ 21.4 µM) | 100 µg/mL (≈ 85.4 µM) | > 100 µg/mL | > 100 µg/mL | 12.5 µg/mL (≈ 10.7 µM) | 25 µg/mL (≈ 21.4 µM)
10 | CC[C@@H](C)[C@H]1C(=O)NCC(=O)N(C)[C@@H](C(C)C)C(=O)N[C@@H](Cc2ccc(OC)cc2)C(=O)O[C@H](C)C(=O)N2CCCC[C@H]2C(=O)N(C)[C@@H](C(C)C)C(=O)N[C@@H](C(C)C)C(=O)N(C)[C@@H](CC(=O)Nc2ccc(Br)cc2)C(=O)N(C)[C@@H]([C@@H](C)CC)C(=O)N1C | > 100 µg/mL | > 100 µg/mL | > 100 µg/mL | > 100 µg/mL | > 100 µg/mL | > 100 µg/mL | > 100 µg/mL | > 100 µg/mL
11 | CCCCCCCCOC(=O)C[C@H]1C(=O)N(C)[C@@H]([C@@H](C)CC)C(=O)N(C)[C@@H]([C@H](C)CC)C(=O)NCC(=O)N(C)[C@@H](C(C)C)C(=O)N[C@@H](Cc2ccc(OC)cc2)C(=O)O[C@H](C)C(=O)N2CCCC[C@H]2C(=O)N(C)[C@@H](C(C)C)C(=O)N[C@@H](C(C)C)C(=O)N1C | > 100 µg/mL | > 100 µg/mL | > 100 µg/mL | > 100 µg/mL | > 100 µg/mL | > 100 µg/mL | > 100 µg/mL | > 100 µg/mL
12 | CC[C@@H](C)[C@H]1C(=O)NCC(=O)N(C)[C@@H](C(C)C)C(=O)N[C@@H](Cc2ccc(OC)cc2)C(=O)O[C@H](C)C(=O)N2CCCC[C@H]2C(=O)N(C)[C@@H](C(C)C)C(=O)N[C@@H](C(C)C)C(=O)N(C)[C@@H](CC(=O)OC(C)(C)C)C(=O)N(C)[C@@H]([C@@H](C)CC)C(=O)N1C | > 100 µg/mL | > 100 µg/mL | > 100 µg/mL | > 100 µg/mL | > 100 µg/mL | > 100 µg/mL | > 100 µg/mL | > 100 µg/mL
13 | CC[C@@H](C)[C@H]1C(=O)NCC(=O)N(C)[C@@H](C(C)C)C(=O)N[C@@H](Cc2ccc(OC)cc2)C(=O)N[C@H](C)C(=O)N2CCCC[C@H]2C(=O)N(C)[C@@H](C(C)C)C(=O)N[C@@H](C(C)C)C(=O)N(C)[C@@H](CC(=O)O)C(=O)N(C)[C@@H]([C@@H](C)CC)C(=O)N1C | > 100 µg/mL | > 100 µg/mL | > 100 µg/mL | 100 µg/mL (≈ 88.9 µM) | > 100 µg/mL | > 100 µg/mL | 25 µg/mL (≈ 22.2 µM) | > 100 µg/mL
14 | CC[C@H](C)[C@H]1C(=O)NCC(=O)N(C)[C@@H](C(C)C)C(=O)N[C@@H](Cc2ccc(OC)cc2)C(=O)N[C@@H](C)C(=O)N[C@H](C)C(=O)N2CCCC[C@H]2C(=O)N(C)[C@@H](C(C)C)C(=O)N[C@@H](C(C)C)C(=O)N(C)[C@@H](CC(=O)OC(C)(C)C)C(=O)N(C)[C@@H]([C@@H](C)CC)C(=O)N1C | > 100 µg/mL | – | > 100 µg/mL | – | – | – | > 100 µg/mL | > 100 µg/mL
